Legend:
[1] = Plasma concentration in nonobese adult human at 4 mg/kg, iv administered as single dose 30 mins infusion measured after 24 hrs; format: ADME, organism-based; design: dose 4 mg/kg, route intravenous
[2] = Plasma concentration in moderately obese adult human at 4 mg/kg, iv administered as single dose 30 mins infusion measured after 24 hrs; format: ADME, organism-based; design: dose 4 mg/kg, route intravenous
[3] = Cmax in adult human subjects at 6 mg/kg, iv administered as single dose 30 mins infusion; format: ADME, organism-based; design: dose 6 mg/kg, route intravenous; details: in vivo
[4] = Cmax in old healthy human at 4 mg/kg, iv administered as single dose 30 mins infusion; format: ADME, organism-based; design: dose 4 mg/kg, route intravenous; details: in vivo
[5] = Unbound fraction in healthy human plasma at 4 mg/kg, iv administered as 30 mins infusion every 24 hrs measured on day 1; format: ADME, organism-based; design: dose 4 mg/kg, route intravenous
[6] = Unbound fraction in healthy human plasma at 6 mg/kg, iv administered as 30 mins infusion every 24 hrs measured on day 1; format: ADME, organism-based; design: dose 6 mg/kg, route intravenous
[7] = Unbound fraction in healthy human plasma at 4 mg/kg, iv administered as 30 mins infusion every 24 hrs measured on day 7; format: ADME, organism-based; design: dose 4 mg/kg, route intravenous
[8] = Plasma concentration in cancer patient with neutropenic fever at 6 mg/kg, iv administered as 30 mins infusion every 24 hrs measured after 24 hrs; format: ADME, organism-based; design: dose 6 mg/kg, route intravenous; details: human
Procedure, shortened: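 29 adult oncology patients with neutropenic fever received 6 mg/kg (total body weight) daptomycin as a 30-min IV infusion every 24 h. Plasma was sampled predose, at end of infusion, and 0.5, 1, 2, 4, 8, 12 and 24 h after infusion start. Total drug was measured by validated HPLC (linear 1–100 μg/ml, detection limit 1 μg/ml). Tmax was the observed value, analysed noncompartmentally.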

[9] = Plasma protein binding in human after 8 hrs; format: ADME, cell-free; details: read-out: PPB (converted)
Procedure, shortened: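 Neutropenic-fever oncology patients received 6 mg/kg IV daptomycin; serum was drawn 0.5, 2 and 8 h after the end of infusion. Free drug was obtained by ultrafiltration (30,000-MW cutoff) and quantified by HPLC against a saline-matrix curve of 0.25–100 μg/ml, with total plasma drug also measured. Percent bound was (total − free)/total × 100; results are given as mean ± SD.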

[10] = Apparent volume of distribution during terminal phase in healthy human subjects at 12 mg/kg, iv administered as 30 mins infusion every 24 hrs measured on day 1; format: ADME, organism-based; design: dose 12 mg/kg, route intravenous; details: in vivo
[11] = Apparent volume of distribution during terminal phase in healthy human subjects at 10 mg/kg, iv administered as 30 mins infusion every 24 hrs measured on day 1; format: ADME, organism-based; design: dose 10 mg/kg, route intravenous; details: in vivo
[12] = Apparent volume of distribution during terminal phase in healthy human at 8 mg/kg, iv administered as 30 mins infusion every 24 hrs measured on day 1; format: ADME, organism-based; design: dose 8 mg/kg, route intravenous; details: in vivo
[13] = Half life in young healthy human at 4 mg/kg, iv administered as single dose 30 mins infusion; format: ADME, organism-based; design: dose 4 mg/kg, route intravenous; details: in vivo
[14] = AUC (0 to infinity) in nonobese human at 4 mg/kg, iv administered as single dose 30 mins infusion; format: ADME, organism-based; design: time infinity, dose 4 mg/kg, route intravenous; details: plasma
[15] = AUC (0 to infinity) in nonobese adult human at 4 mg/kg, iv administered as single dose 30 mins infusion; format: ADME, organism-based; design: time infinity, dose 4 mg/kg, route intravenous; details: plasma
[16] = AUC (0 to infinity) in old healthy human at 4 mg/kg, iv administered as single dose 30 mins infusion; format: ADME, organism-based; design: dose 4 mg/kg, route intravenous, time infinity; details: plasma
[17] = AUC (0 to infinity) in healthy human subjects at 8 mg/kg, iv administered as 30 mins infusion every 24 hrs measured on day 1; format: ADME, organism-based; design: time infinity, dose 8 mg/kg, route intravenous; details: plasma
[18] = AUC (0 to infinity) in healthy human at 6 mg/kg, iv administered as 30 mins infusion every 24 hrs measured on day 1; format: ADME, organism-based; design: time infinity, dose 6 mg/kg, route intravenous; details: plasma
[19] = Cmax in healthy human subjects at 12 mg/kg, iv administered as 30 mins infusion every 24 hrs measured on day 14; format: ADME, organism-based; design: dose 12 mg/kg, route intravenous; details: in vivo
[20] = Cmax in healthy human subjects at 10 mg/kg, iv administered as 30 mins infusion every 24 hrs measured on day 4; format: ADME, organism-based; design: dose 10 mg/kg, route intravenous; details: in vivo
Homo sapiens [21] = test: Cmax in healthy human subjects at 6 mg/kg, iv administered as 30 mins infusion every 24 hrs measured on day 4; format: ADME, organism-based; design: dose 6 mg/kg, route intravenous; details: in vivo
[22] = Cmax in healthy human subjects at 12 mg/kg, iv administered as 30 mins infusion every 24 hrs measured on day 1; format: ADME, organism-based; design: dose 12 mg/kg, route intravenous; details: in vivo
[23] = Cmax in healthy human at 6 mg/kg, iv administered as 30 mins infusion every 24 hrs measured on day 7; format: ADME, organism-based; design: dose 6 mg/kg, route intravenous; details: in vivo
[24] = Drug excretion in morbidly obese adult human urine assessed as unchanged drug at 4 mg/kg, iv administered as single dose 30 mins infusion; format: ADME, organism-based; design: dose 4 mg/kg, route intravenous; details: read-out: Drug uptake
[25] = Drug excretion in moderately obese adult human urine assessed as unchanged drug at 4 mg/kg, iv administered as single dose 30 mins infusion; format: ADME, organism-based; design: dose 4 mg/kg, route intravenous; details: read-out: Drug uptake
[26] = Drug excretion in old healthy human urine assessed as unchanged drug at 4 mg/kg, iv administered as single dose 30 mins infusion; format: ADME, organism-based; design: dose 4 mg/kg, route intravenous; details: read-out: Drug uptake
[27] = Apparent volume of distribution in young healthy human at 4 mg/kg, iv administered as single dose 30 mins infusion; format: ADME, organism-based; design: dose 4 mg/kg, route intravenous; details: in vivo
Homo sapiens [28] = test: Volume of distribution in central compartment in healthy human at 4 mg/kg, iv administered as single dose 30 mins infusion; format: ADME, organism-based; design: dose 4 mg/kg, route intravenous; details: in vivo, 0.5 h
[29] = Clearance in healthy adult human at 6 mg/kg, iv administered as single dose 30 mins infusion; format: ADME, organism-based; design: dose 6 mg/kg, route intravenous; details: in vivo
[30] = Clearance in nonobese human at 4 mg/kg, iv administered as single dose 30 mins infusion; format: ADME, organism-based; design: dose 4 mg/kg, route intravenous; details: in vivo
[31] = Half life in healthy adult human at 6 mg/kg, iv administered as single dose 30 mins infusion; format: ADME, organism-based; design: dose 6 mg/kg, route intravenous; details: in vivo
[32] = Half life in adult human subjects at 6 mg/kg, iv administered as single dose 30 mins infusion; format: ADME, organism-based; design: dose 6 mg/kg, route intravenous; details: in vivo
[33] = Half life in adult human with hepatic impairment at 6 mg/kg, iv administered as single dose 30 mins infusion; format: ADME, organism-based; design: dose 6 mg/kg, route intravenous; details: in vivo
Homo sapiens [34] = test: Unbound clearance in healthy human at 6 mg/kg, iv administered as 30 mins infusion every 24 hrs measured on day 7; format: ADME, organism-based; design: dose 6 mg/kg, route intravenous; details: in vivo
[35] = Clearance in healthy human subjects at 10 mg/kg, iv administered as 30 mins infusion every 24 hrs measured on day 14; format: ADME, organism-based; design: dose 10 mg/kg, route intravenous; details: in vivo
[36] = Clearance in healthy human subjects at 10 mg/kg, iv administered as 30 mins infusion every 24 hrs measured on day 4; format: ADME, organism-based; design: dose 10 mg/kg, route intravenous; details: in vivo
[37] = Clearance in healthy human subjects at 6 mg/kg, iv administered as 30 mins infusion every 24 hrs measured on day 1; format: ADME, organism-based; design: dose 6 mg/kg, route intravenous; details: in vivo
[38] = Clearance in healthy human at 8 mg/kg, iv administered as 30 mins infusion every 24 hrs measured on day 14; format: ADME, organism-based; design: dose 8 mg/kg, route intravenous; details: in vivo
[39] = Half life in healthy human subjects at 10 mg/kg, iv administered as 30 mins infusion every 24 hrs measured on day 14; format: ADME, organism-based; design: dose 10 mg/kg, route intravenous; details: in vivo
[40] = Half life in healthy human subjects at 10 mg/kg, iv administered as 30 mins infusion every 24 hrs measured on day 4; format: ADME, organism-based; design: dose 10 mg/kg, route intravenous; details: in vivo
[41] = Half life in healthy human at 8 mg/kg, iv administered as 30 mins infusion every 24 hrs measured on day 7; format: ADME, organism-based; design: dose 8 mg/kg, route intravenous; details: in vivo
[42] = Half life in healthy human at 6 mg/kg, iv administered as 30 mins infusion every 24 hrs measured on day 7; format: ADME, organism-based; design: dose 6 mg/kg, route intravenous; details: in vivo
[43] = Half life in healthy human at 4 mg/kg, iv administered as 30 mins infusion every 24 hrs measured on day 7; format: ADME, organism-based; design: dose 4 mg/kg, route intravenous; details: in vivo
[44] = Half life in healthy human at 6 mg/kg, iv administered as 30 mins infusion every 24 hrs measured on day 1; format: ADME, organism-based; design: dose 6 mg/kg, route intravenous; details: in vivo

SMILES: CCCCCCCCCC(=O)N[C@@H](Cc1c[nH]c2ccccc12)C(=O)N[C@H](CC(N)=O)C(=O)N[C@@H](CC(=O)O)C(=O)N[C@@H]1C(=O)NCC(=O)N[C@@H](CCCN)C(=O)N[C@@H](CC(=O)O)C(=O)N[C@H](C)C(=O)N[C@@H](CC(=O)O)C(=O)NCC(=O)N[C@H](CO)C(=O)N[C@@H]([C@H](C)CC(=O)O)C(=O)N[C@@H](CC(=O)c2ccccc2N)C(=O)O[C@@H]1C
- concentration at 24 h [1]: < 3.3 µg/mL
- concentration at 24 h [2]: 3.44 µg/mL
- Cmax [3]: 118 µg/mL
- Cmax [4]: 44 µg/mL
- fraction unbound at 1 day [5]: 0.08
- fraction unbound at 1 day [6]: 0.07
- fraction unbound at 7 day [7]: 0.08
- concentration at 24 h [8]: 5.67 µg/mL
- fraction unbound at 8 h [9]: 0.068
- Vd [10]: 0.111 L/kg
- Vd [11]: 0.117 L/kg
- Vd [12]: 0.099 L/kg
- half-life [13]: 6.79 h
- AUC(0-inf) [14]: 419 µg·h/mL
- AUC(0-inf) [15]: 322 µg·h/mL
- AUC(0-inf) [16]: 474 µg·h/mL
- AUC(0-inf) [17]: 773 µg·h/mL
- AUC(0-inf) [18]: 705 µg·h/mL
- Cmax [19]: 182 µg/mL
- Cmax [20]: 141 µg/mL
- Cmax (Homo sapiens [21]): 93.9 µg/mL
- Cmax [22]: 165 µg/mL
- Cmax [23]: 98.6 µg/mL
- dose excreted at 0.5 h [24]: 42.7%
- dose excreted at 0.5 h [25]: 51.8%
- dose excreted at 0.5 h [26]: 34.3%
- Vd [27]: 0.15 L/kg
- Vd (Homo sapiens [28]): 3420 mL
- clearance [29]: 0.171 mL/min/kg
- clearance [30]: 0.17 mL/min/kg
- half-life [31]: 8.06 h
- half-life [32]: 9.44 h
- half-life [33]: 8.97 h
- CL (Homo sapiens [34]): 0.997 mL/min/kg
- clearance [35]: 0.125 mL/min/kg
- clearance [36]: 0.147 mL/min/kg
- clearance [37]: 0.165 mL/min/kg
- clearance [38]: 0.123 mL/min/kg
- half-life [39]: 7.9 h
- half-life [40]: 7.9 h
- half-life [41]: 9 h
- half-life [42]: 8.9 h
- half-life [43]: 8.1 h
- half-life [44]: 7.8 h

From ChEMBL document CHEMBL1649119, “Daptomycin pharmacokinetics in adult oncology patients with neutropenic fever” (Antimicrob Agents Chemother, 2009)
